14 compounds from ChEMBL document CHEMBL4673199, “Potent and selective A3 adenosine receptor antagonists bearing aminoesters as heterobifunctional moieties” (RSC Med Chem, 2021) can be followed below.

In assay [1] the target is T1, Adenosine receptor A3 (Homo sapiens, UniProt P0DMS8).
T1 sequence (P0DMS8 whole entry): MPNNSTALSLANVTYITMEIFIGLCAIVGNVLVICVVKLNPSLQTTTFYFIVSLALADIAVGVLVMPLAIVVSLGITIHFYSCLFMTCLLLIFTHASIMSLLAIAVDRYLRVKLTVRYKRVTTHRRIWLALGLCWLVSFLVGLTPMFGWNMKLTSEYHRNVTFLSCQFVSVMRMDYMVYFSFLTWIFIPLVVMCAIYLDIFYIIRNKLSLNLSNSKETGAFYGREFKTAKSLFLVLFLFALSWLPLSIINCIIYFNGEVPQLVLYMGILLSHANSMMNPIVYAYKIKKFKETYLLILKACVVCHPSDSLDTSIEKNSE
Put plainly: Displacement of [3H]-HEMADO from human A3 receptor expressed in CHO cell membrane by radioligand binding assay. Format: cell membranes. Summed up:
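Membranes from CHO cells with human receptor: low-speed spin at 1,000 x g, then crude membranes pelleted at 100,000 x g. Resuspended in 50 mM Tris/HCl, 10 mM MgCl2, 1 mM EDTA, pH 8.25, stored at -80 °C. Radioligand at 1 nM; nonspecific binding with 100 µM R-PIA. Ki by SCTFIT, mean of 3-6 replicates.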
(Loss of bound radioactivity is the signal in a displacement assay; it reports binding, not function.)

The target in assay [2] is Adenosine receptor A2a (Homo sapiens, UniProt P29274). Put plainly: Displacement of [3H]-NECA from human A2A receptor expressed in CHO cell membrane by radioligand binding assay. Format: cell membranes. In short, it runs like this:
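Crude membrane fraction from transfected CHO cells, obtained by 1,000 x g then 100,000 x g centrifugation, in 50 mM Tris/HCl pH 7.4, stored at -80 °C. Radioligand at 10 nM; 100 µM R-PIA defined nonspecific binding. Ki computed with SCTFIT, mean of 3-6 replicates.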

The target in assay [3] is T2, Adenosine receptor A2b (Homo sapiens, UniProt P29275).
T2 sequence (P29275 whole entry): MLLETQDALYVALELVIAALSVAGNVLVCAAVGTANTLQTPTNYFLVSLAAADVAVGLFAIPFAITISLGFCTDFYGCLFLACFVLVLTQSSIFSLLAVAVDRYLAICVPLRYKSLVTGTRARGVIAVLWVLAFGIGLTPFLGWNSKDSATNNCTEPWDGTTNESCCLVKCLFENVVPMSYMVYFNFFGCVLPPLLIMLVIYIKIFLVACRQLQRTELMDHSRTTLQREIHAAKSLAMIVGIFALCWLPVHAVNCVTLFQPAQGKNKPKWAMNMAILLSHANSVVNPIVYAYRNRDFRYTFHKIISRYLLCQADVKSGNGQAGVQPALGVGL
Put plainly: Antagonist activity at human A2B receptor expressed in CHO cell membrane assessed as reduction in NECA-stimulated adenylyl cyclase activity in presence of [alpha32P]ATP. Format: functional, cell membranes.

The target of assay [4] is T3, Adenosine receptor A1 (Homo sapiens, UniProt P30542).
T3 sequence (P30542 whole entry): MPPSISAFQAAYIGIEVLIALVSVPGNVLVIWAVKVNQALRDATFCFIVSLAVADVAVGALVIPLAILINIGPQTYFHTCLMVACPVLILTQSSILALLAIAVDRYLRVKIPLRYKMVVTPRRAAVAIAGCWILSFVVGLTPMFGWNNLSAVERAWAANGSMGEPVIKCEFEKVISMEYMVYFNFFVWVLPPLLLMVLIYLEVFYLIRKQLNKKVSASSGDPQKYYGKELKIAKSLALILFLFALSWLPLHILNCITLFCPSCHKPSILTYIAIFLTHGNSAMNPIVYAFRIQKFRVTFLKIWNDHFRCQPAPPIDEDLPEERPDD
Put plainly: Displacement of [3H]CCPA from human A1 receptor expressed in CHO cell membrane by radioligand binding assay. The format is cell membranes. In short, it runs like this:
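CHO membranes prepared by 1,000 x g clearing, then 100,000 x g sedimentation, resuspended in 50 mM Tris/HCl pH 7.4 and kept at -80 °C. Labelled with 1 nM radioligand; nonspecific binding with theophylline (1 mM). Ki values from SCTFIT, mean of 3-6 replicates.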

SMILES strings stand for the structures.

Adenosine receptor A2a, sequence (P29274 whole entry): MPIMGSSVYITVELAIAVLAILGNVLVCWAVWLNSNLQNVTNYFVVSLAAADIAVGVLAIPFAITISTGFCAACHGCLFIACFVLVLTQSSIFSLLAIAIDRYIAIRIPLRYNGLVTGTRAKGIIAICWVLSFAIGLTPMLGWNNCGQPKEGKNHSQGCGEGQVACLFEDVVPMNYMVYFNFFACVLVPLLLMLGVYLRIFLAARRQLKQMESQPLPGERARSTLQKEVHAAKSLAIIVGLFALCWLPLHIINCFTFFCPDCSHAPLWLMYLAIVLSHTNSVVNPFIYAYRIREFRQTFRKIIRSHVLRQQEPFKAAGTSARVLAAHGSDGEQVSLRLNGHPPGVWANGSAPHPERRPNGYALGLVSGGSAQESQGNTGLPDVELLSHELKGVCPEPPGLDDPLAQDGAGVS

For the compound `CCOC(=O)C(Nc1nc2nn(C)cc2c2nc(-c3ccco3)nn12)C(O)c1ccccc1` (racemic), the Ki (in general, the dissociation constant of the complex between target and ligand, obtained from inhibition or displacement) turned out to be 46.5 nM in assay [1], 376 nM in assay [2] and 882 nM in assay [4]. The IC50 (as a rule, the concentration that gives 50% inhibition) in assay [3] was greater than 10000 nM.

For the compound `CCOC(=O)CCCNc1nc2nn(C)cc2c2nc(-c3ccco3)nn12`, the Ki in assay [1] came out at 108 nM; in assay [2], 231 nM; in assay [4], 901 nM. In assay [3], the IC50 was greater than 10000 nM.

As for `CCOC(=O)C(Nc1nc2nn(C)cc2c2nc(-c3ccco3)nn12)C(C)C` (racemic), the Ki turned out to be 1.72 nM in assay [1], 1270 nM in assay [2] and 591 nM in assay [4]. Also, in assay [3], the IC50 is greater than 10000 nM.

On to `CCOC(=O)C(C)Nc1nc2nn(C)cc2c2nc(-c3ccco3)nn12` (racemic), for which the inhibition constant Ki in assay [1] was 15.5 nM; in assay [2], 820 nM; in assay [4] it was 2200 nM. Also, the half-inhibitory concentration (IC50) in assay [3] is greater than 10000 nM.

As to `CCCCC(Nc1nc2nn(C)cc2c2nc(-c3ccco3)nn12)C(=O)OCC` (racemic), the Ki in assay [1] amounted to 1.06 nM; in assay [2] it was 551 nM; in assay [4], 388 nM. Besides, in assay [3], the IC50 is greater than 10000 nM.

For `CCOC(=O)C(CC(C)C)Nc1nc2nn(C)cc2c2nc(-c3ccco3)nn12` (racemic), the inhibition constant (Ki) was determined as 0.5 nM in assay [1], 398 nM in assay [2] and 322 nM in assay [4]. In addition, the IC50 in assay [3] was greater than 10000 nM.

Turning to `CCOC(=O)C[C@H](Nc1nc2nn(C)cc2c2nc(-c3ccco3)nn12)C(=O)OCC`, the results for the Ki in assay [1], in assay [2] and in assay [4] were 16.3 nM, 445 nM and 552 nM, respectively. In assay [3], the half-inhibitory concentration (IC50) is greater than 10000 nM.

On to `CCOC(=O)C(CO)Nc1nc2nn(C)cc2c2nc(-c3ccco3)nn12` (racemic), for which the inhibition constant Ki in assay [1] stood at 17.1 nM; in assay [2], 348 nM; in assay [4] it was 312 nM.

With `CCOC(=O)C(Nc1nc2nn(C)cc2c2nc(-c3ccco3)nn12)c1ccccc1` (racemic), the Ki in assay [1] was 0.306 nM; in assay [2], 860 nM; in assay [4], 173 nM. Besides, the IC50 in assay [3] was greater than 10000 nM.

Regarding `CCOC(=O)[C@@H](Cc1c[nH]c2ccccc12)Nc1nc2nn(C)cc2c2nc(-c3ccco3)nn12`, the Ki was 59.7 nM in assay [1], 889 nM in assay [2] and 1570 nM in assay [4].

Consider `COC(=O)[C@@H]1CCCN1c1nc2nn(C)cc2c2nc(-c3ccco3)nn12`, for which the inhibition constant Ki in assay [1] was 113 nM; in assay [2] it was 428 nM; in assay [4] it was 2270 nM. The IC50 in assay [3] was greater than 10000 nM.

As to `CCOC(=O)CC[C@H](Nc1nc2nn(C)cc2c2nc(-c3ccco3)nn12)C(=O)OCC`, the Ki is 7.55 nM in assay [1], 2670 nM in assay [2] and 919 nM in assay [4]. The IC50 in assay [3] was greater than 10000 nM.

With `CCOC(=O)[C@H](Cc1ccc(O)cc1)Nc1nc2nn(C)cc2c2nc(-c3ccco3)nn12`, the results for the inhibition constant (Ki) in assay [1], in assay [2] and in assay [4] were 24.6 nM, 1300 nM and 617 nM, respectively. For the same compound, the IC50 in assay [3] was greater than 10000 nM.

Turning to `CCOC(=O)[C@H](Cc1ccccc1)Nc1nc2nn(C)cc2c2nc(-c3ccco3)nn12`, the Ki in assay [1] was determined as 50.6 nM; in assay [2] it was 1300 nM; in assay [4], 1820 nM. In assay [3], the IC50 is greater than 10000 nM.
